In brackets after ≈: the same amount, converted by molar mass.
Key:
NFF = test: Cytotoxicity against human NFF cells after 3 days by sulforhodamine B assay; assay type: cell-based; settings: 72 h
Summary of the method: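 Neonatal foreskin fibroblasts grown in RPMI 1640 with 10% FCS and 1% streptomycin at 37 °C, 5% CO2, kept in log phase. Seeded at 3000/well and grown 24 h before treatment. Compounds diluted from DMSO into medium (≤1% DMSO); controls got matching DMSO. After 3 days, PBS wash, fixation in methylated spirits, total protein by sulforhodamine B. Triplicate, three independent experiments.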

Plasmodium falciparum [1] = test: Antimalarial activity against chloroquine-resistant ring stage plasmodium falciparum Dd2 infected in erythrocytes assessed as [3H]hypoxanthine incorporation after 48 hrs by liquid scintillation counting; assay type: functional, organism-based
Summary of the method: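 Infected erythrocytes at 0.5% parasitemia and 2.5% hematocrit were plated into serial dilutions of test compound or chloroquine control. After 48 h under standard culture conditions, 0.5 μCi 3H-hypoxanthine was added per well and incubation continued 24 h. Cells were harvested onto filter mats and counted by scintillation. Inhibition was set against 0.5% DMSO controls, and IC50 was obtained by linear interpolation. Mean ± SD of three independent triplicate experiments.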

Plasmodium falciparum [2] = test: Antimalarial activity against chloroquine-sensitive ring stage plasmodium falciparum 3D7 infected in erythrocytes assessed as [3H]hypoxanthine incorporation after 48 hrs by liquid scintillation counting; assay type: functional, organism-based
Summary of the method: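 P. falciparum 3D7-infected type O+ erythrocytes (0.5% parasitemia, 2.5% hematocrit) incubated with serial dilutions for 48 h under standard culture conditions. 0.5 μCi 3H-hypoxanthine then added and culture continued a further 24 h. Incorporation counted by liquid scintillation against 0.5% DMSO controls. IC50 by linear interpolation of inhibition curves. Mean of three independent experiments, each in triplicate, ±SD.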

[3] = Selectivity index, ratio of IC50 for human NFF cells to IC50 for chloroquine-sensitive ring stage plasmodium falciparum 3D7
Staphylococcus aureus = test: Antibacterial activity against Staphylococcus aureus; assay type: functional, organism-based
Pseudomonas aeruginosa = test: Antibacterial activity against Pseudomonas aeruginosa; assay type: functional, organism-based

| Structure (SMILES) | IC50 (NFF) [µM] | IC50 (Plasmodium falciparum [1]) [µM] | IC50 (Plasmodium falciparum [2]) [µM] | Ratio IC50 [3] | IC50 (Staphylococcus aureus) [µg/mL] | IC50 (Pseudomonas aeruginosa) [µg/mL] |
| --- | --- | --- | --- | --- | --- | --- |
| CCN(CC)CCCC(C)Nc1ccnc2cc(Cl)ccc12 (stereo unspecified) [CHLOROQUINE] | 37.3 | – | – | – | – | – |
| COC1=CC(=O)c2c(O)c3c(c(O)c2C1=O)C[C@](C)(O)CC3 | 54.6 | 5.2 | 4.5 | 12.1 | – | – |
| CNC1=CC(=O)c2c(O)c3c(c(O)c2C1=O)C[C@](C)(O)C[C@@H]3O | 59.1 | – | 6.9 | 8.6 | – | – |
| COC1=CC(=O)c2c(O)c3c(c(O)c2C1=O)C[C@](C)(O)C[C@@H]3O | 15.6 | 2.2 | 1.9 | 8.2 | 3 (≈ 9.37 µM) | > 50 |
| CC(C)(C)OC(=O)NCCCNC1=CC(=O)c2c(O)c3c(c(O)c2C1=O)C[C@](C)(O)C[C@@H]3O | 36.5 | – | 6.7 | 5.4 | – | – |
| C[C@]1(O)Cc2c(O)c3c(c(O)c2[C@@H](O)C1)C(=O)C=C(NCCc1ccc(O)cc1)C3=O | 23.3 | – | 2.4 | 9.7 | – | – |
| C[C@]1(O)Cc2c(O)c3c(c(O)c2[C@@H](O)C1)C(=O)C=C(NCc1ccccc1)C3=O | 10.7 | – | 7.4 | 1.4 | – | – |
| COc1cc(O)c2c(c1O)C(=O)c1cc(C)ccc1C2=O [AUSTROCORTIRUBIN] | 76 | > 50 | > 50 | – | – | – |
| C[C@]1(O)Cc2c(O)c3c(c(O)c2[C@@H](O)C1)C(=O)C=C(NCCN1CCCC1)C3=O | 15.9 | – | 6.3 | 2.5 | – | – |
| C[C@]1(O)Cc2c(O)c3c(c(O)c2[C@@H](O)C1)C(=O)C=C(NCCN1CCOCC1)C3=O | 62 | – | 15.8 | 3.9 | – | – |
| CCCNC1=CC(=O)c2c(O)c3c(c(O)c2C1=O)C[C@](C)(O)C[C@@H]3O | 78.8 | – | 4.3 | 18.3 | – | – |
| COCCNC1=CC(=O)c2c(O)c3c(c(O)c2C1=O)C[C@](C)(O)C[C@@H]3O | 84.3 | – | 10.3 | 8.2 | – | – |
| COC1=CC(=O)c2c(O)c3c(c(O)c2C1=O)C[C@@](C)(O)C[C@@H]3O | 43.7 | 11.1 | 4.7 | 9.3 | – | – |
| C[C@]1(O)Cc2c(O)c3c(c(O)c2[C@@H](O)C1)C(=O)C=C(NCCc1ccc(Cl)cc1)C3=O | 66 | – | 4.2 | 15.7 | – | – |
| C[C@]1(O)Cc2c(O)c3c(c(O)c2[C@@H](O)C1)C(=O)C=C(NCCc1ccccc1)C3=O | 3.5 | – | 3.8 | 0.9 | – | – |
| C[C@]1(O)Cc2c(O)c3c(c(O)c2[C@@H](O)C1)C(=O)C=C(NCCCN)C3=O | 89.8 | – | 16.5 | 5.4 | – | – |

— ChEMBL document CHEMBL2203201, “Synthesis and antimalarial evaluation of a screening library based on a tetrahydroanthraquinone natural product scaffold” (Bioorg Med Chem, 2012)
